# Test results as given in ChEMBL document CHEMBL3414513, “Synthesis and biological evaluation of betulonic acid derivatives as antitumor agents” (Eur J Med Chem, 2015).
# Activity calls are given as the source filed them. No cut-off for these calls is given here.
# Assays:
# MGC-803 [1] = test: Cytotoxicity against human MGC803 cells after 72 hrs by MTT assay; assay type: functional, cell-based
# How it was run: (§1)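 Cancer lines grown in RPMI 1640 with 10% heat-inactivated FBS, 37 °C, 5% CO2. Cells trypsinized at 80-90% confluence, seeded at 2×10^3/well overnight, then given compounds (DMSO stocks diluted in medium) at various concentrations for 72 h at 37 °C. Controls: 0.1% DMSO negative, adriamycin positive. MTT (5 mg/ml) added for 4 h, formazan dissolved in SDS 12 h, A595 read. IC50 from dose-response curves.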
# [2] = (§2) Cytotoxicity against human PC3 cells after 72 hrs by MTT assay; assay type: functional, cell-based; conditions: PC-3, 72 h
# How it was run: as §1, with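 “Cells” for “Cancer lines grown in RPMI 1640 with 10% heat-inactivated FBS, 37 °C, 5% CO2. Cells”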
# PC-3 [3] = test: as §2; assay type: functional, cell-based
# How it was run: as §1, with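 “Cells” for “Cancer lines grown in RPMI 1640 with 10% heat-inactivated FBS, 37 °C, 5% CO2. Cells”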
# Bcap37 [4] = test: Cytotoxicity against human Bcap37 cells after 72 hrs by MTT assay; assay type: functional, cell-based; how it was run: as §1
# A-375 [5] = test: Cytotoxicity against human A375 cells after 72 hrs by MTT assay; assay type: functional, cell-based; how it was run: as §1
# MCF7 [6] = test: Cytotoxicity against human MCF7 cells after 72 hrs by MTT assay; assay type: functional, cell-based; how it was run: as §1
# MGC-803 [7] = test: Selectivity index, ratio of IC50 for mouse NIH/3T3 cells to IC50 for human MGC803 cells; assay type: functional
# How it was run: (§3)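 Index is the IC50 in normal NIH3T3 cells divided by the IC50 in each cancer line. […] HCPT and adriamycin were used as positive controls.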
# PC-3 [8] = test: Selectivity index, ratio of IC50 for mouse NIH/3T3 cells to IC50 for human PC3 cells; assay type: functional; how it was run: as §3
# Bcap37 [9] = test: Selectivity index, ratio of IC50 for mouse NIH/3T3 cells to IC50 for human Bcap37 cells; assay type: functional; how it was run: as §3
# A-375 [10] = test: Selectivity index, ratio of IC50 for mouse NIH/3T3 cells to IC50 for human A375 cells; assay type: functional; how it was run: as §3
# MCF7 [11] = test: Selectivity index, ratio of IC50 for mouse NIH/3T3 cells to IC50 for human MCF7 cells; assay type: functional; how it was run: as §3
# MGC-803 [12] = test: Induction of apoptosis in human MGC803 cells at 5 uM after 12 to 48 hrs by acridine orange/ethidium bromide staining-based fluorescence microscopic analysis; assay type: functional, cell-based
# How it was run: (§4)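 MGC-803 cells at 5×10^4 cells/mL were seeded in 6-well plates. Medium was replaced with fresh medium plus 10% FBS containing compound, 5 µM for 12-48 h. Controls: HCPT 10 µM for 48 h, DMSO. Cells were washed with PBS and the coverslip was inverted onto 20 µL AO/EB stain (100 µg/mL). Fluorescence microscopy scored live, early apoptotic, late apoptotic and necrotic nuclei.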
# MGC-803 [13] = test: Induction of apoptosis in human MGC803 cells assessed as necrotic cells at 5 uM after 12 to 48 hrs by acridine orange/ethidium bromide staining-based fluorescence microscopic analysis; assay type: functional, cell-based; how it was run: as §4
# MGC-803 [14] = test: Induction of apoptosis in human MGC803 cells assessed as appearance of compact condensed and crescent shaped cells at 5 uM after 12 to 48 hrs by Hoechst 33258 staining-based fluorescence microscopic analysis; assay type: functional, cell-based
# How it was run: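 MGC-803 cells (5×10^4 cells/mL, 6-well plates) were treated at 5 µmol/L for 12-48 h in fresh medium with 10% FBS. Controls: HCPT 10 µM for 48 h, DMSO. Cells were fixed in 4% paraformaldehyde for 10 min and stained with Hoechst 33258 for 5 min. Fluorescence microscopy used 350 nm excitation and 460 nm emission.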
# MGC-803 [15] = test: Induction of apoptosis in human MGC803 cells assessed as DNA fragmentation at 5 uM after 12 to 48 hrs by TUNEL assay; assay type: functional, cell-based
# How it was run: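 MGC-803 cells (5×10^4 cells/mL, 6-well) were exposed at 5 µM for 12-48 h. Controls: HCPT 10 µM for 48 h, DMSO. Colorimetric TUNEL: fixed in 4% paraformaldehyde 40 min, permeabilized on ice, endogenous peroxidase quenched with 0.3% H2O2/methanol 20 min. Then TdT plus biotin-dUTP 60 min at 37 °C, streptavidin-HRP 30 min, DAB 10 min. Brown precipitate scored by light microscopy.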
# MGC-803 [16] = test: Induction of apoptosis in human MGC803 cells assessed as apoptosis ratio at 10 uM after 36 hrs by Annexin V-FITC/propidium iodide staining-based flow cytometric analysis; assay type: functional
# How it was run: (§5)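 MGC-803 cells were treated at 10 µM, with 36 h among the time points; HCPT 10 µM served as positive control. Cells at 1×10^6/mL were washed in cold PBS and resuspended in 500 µL binding buffer. Staining used 5 µL Annexin V-FITC plus 5 µL PI for 20 min in the dark, then flow cytometry. Apoptosis ratio is early plus late apoptotic quadrants.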
# MGC-803 [17] = test: Induction of apoptosis in human MGC803 cells at 10 uM by Annexin V-FITC/propidium iodide staining-based flow cytometric analysis; assay type: functional, cell-based; conditions: TDE = time-dependent effect; how it was run: as §5
# [18] = Upregulation of p53 expression in human MGC803 cells at 2.5 to 10 uM after 12 hrs by Western blot analysis; assay type: functional, cell-based; conditions: MGC-803
# How it was run: (§6)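 MGC-803 cells were treated at 2.5, 5 or 10 µM for 12 h, then collected. Western blots were probed with anti-p53 and anti-Bax (1:500 to 1:1000), with β-actin as loading reference.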
# [19] = Upregulation of Bax expression in human MGC803 cells at 2.5 to 10 uM after 12 hrs by Western blot analysis; assay type: functional, cell-based; conditions: MGC-803; how it was run: as §6
# MGC-803 [20] = test: Induction of apoptosis in human MGC803 cells assessed as activation of caspase-3 using Ac-[…]-pNA as probe at 2.5 to 10 uM after 12 hrs; assay type: functional, cell-based
# How it was run: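 MGC-803 cells were treated at 2.5, 5 or 10 µM for 12 h. Cells (1×10^6/mL) were washed in cold PBS, lysed on ice for 25 min and spun at 18000 g for 15 min. Supernatant was mixed with reaction buffer and Ac-[…]-pNA and incubated at 37 °C for 2-3 h in the dark. A405 was read against a lysis/reaction buffer blank.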
# MGC-803 [21] = test: Induction of apoptosis in human MGC803 cells assessed as activation of caspase-9 using Ac-LEHD-pNA as probe at 2.5 to 10 uM after 12 hrs; assay type: functional, cell-based
# How it was run: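 MGC-803 cells were treated at 2.5, 5 or 10 µM for 12 h. Cells were lysed on ice for 25 min and spun at 16000 g for 15 min. Supernatant was mixed with reaction buffer and Ac-LEHD-pNA and incubated at 37 °C for 2-3 h in the dark. A405 was read against a buffer blank.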
structure (smiles),measurement,setting,value
C=C(C)[C@@H]1CC[C@]2(C(=O)OCCCCN3CCCCC3)CC[C@]3(C)[C@H](CC[C@@H]4[C@@]5(C)CCC(=O)C(C)(C)[C@@H]5CC[C@]43C)[C@@H]12,Activity,MGC-803 [1],Dose-dependent effect
same,IC50,"MGC-803 [1]; MGC-803, 72 h",3.6 µM
same,IC50,[2],5.6 µM
same,Activity,PC-3 [3],Dose-dependent effect
same,Activity,Bcap37 [4],Dose-dependent effect
same,IC50,"Bcap37 [4]; Bcap37, 72 h",4.2 µM
same,Activity,A-375 [5],Dose-dependent effect
same,IC50,"A-375 [5]; A-375, 72 h",7.8 µM
same,Activity,MCF7 [6],Dose-dependent effect
same,IC50,"MCF7 [6]; MCF7, 72 h",5.2 µM
same,Ratio IC50,MGC-803 [7],7.38
same,Ratio IC50,PC-3 [8],4.75
same,Ratio IC50,Bcap37 [9],6.33
same,Ratio IC50,A-375 [10],3.41
same,Ratio IC50,MCF7 [11],5.11
same,Activity,MGC-803 [12],Active
same,Activity,MGC-803 [13],inactive
same,Activity,MGC-803 [14],Active
same,Activity,MGC-803 [15],Active
same,Activity,MGC-803 [16],28.33%
same,Activity,MGC-803 [17],tde
same,Activity,[18],Active
same,Activity,[19],Active
same,Activity,MGC-803 [20],Active
same,Activity,MGC-803 [21],Active
